This is an account of results in publication PMC3580853 (Bioorganic & medicinal chemistry letters, 2012).

Series [1] is classed as physicochemical. The note with it: reaction at 37°C, gel apparatus up to 55°C. The method, boiled down: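 Stability inferred from a single-turnover incorporation time course using HIV-1 RT (250 nM) and D23/D36 primer/template (50 nM). The test triphosphate (150 μM) and a dTTP reference (100 μM) were run in parallel at 37°C and sampled at 0, 30 s, 5, 10, 30 and 60 min. Products were resolved on denaturing acrylamide gel (apparatus up to 55°C), comparing band mobility.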

The next series relates to HIV-1. The note with it: MT-2 cell culture.

As to `Cc1cc(C#CCOCCOCCOCCOCCOCC#Cc2cn([C@H]3C=C[C@@H](COP(=O)(O)OP(=O)(O)OP(=O)(O)O)O3)c(=O)[nH]c2=O)cc(C)c1Oc1ccnc(Nc2ccc(C#N)cc2)n1` [d4TTP-4PEG-TMC], the “Stability (in words)” value in series [1] was “increased compound stability”.

Turning to `CC(C)=CCN1Cc2c(OCCOCCOCCOCCOC(=O)CCc3cn([C@H]4C=C[C@@H](CO)O4)c(=O)[nH]c3=O)ccc3[nH]c(=S)n(c23)C[C@@H]1C` [Compound 16a], in the series with HIV-1, the “Antiviral activity in cell culture (in words)” value is reported as “most inhibitory”.
